This passage reports cholesterol uptake results from PubChem BioAssay AID588837 (Broad Institute, 2011).

For the test, the target named is Scavenger receptor class B member 1 (Mus musculus) (UniProt Q61009). Put plainly: [3H]CE-HDL uptake via mutant mSR-BI – C384S mutant cells, scintillation, powder samples, mechanism study for SR-BI HDL uptake inhibitor project, late-stage follow-up (AID 588837). Conditions: CHO ldlA C384S mSR-BI, 2 h, at 1 µM, active compounds read low. An outline of the steps: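 Material: CHO cells lacking LDL receptor, overexpressing C384S mutant SR-BI | Medium: F12K plus 0.5% fatty acid-free BSA | Probe or stimulus: HDL carrying tritium-labeled cholesteryl ester | Timing: 1 h compound preincubation, then 2 h HDL uptake, 37 °C | Measured by: Scintillation counting of cell-associated tritium label | Control set: 40-fold excess unlabeled HDL defining nonspecific background uptake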
Chain of Scavenger receptor class B member 1 (Mus musculus) (Q61009 whole entry C384S): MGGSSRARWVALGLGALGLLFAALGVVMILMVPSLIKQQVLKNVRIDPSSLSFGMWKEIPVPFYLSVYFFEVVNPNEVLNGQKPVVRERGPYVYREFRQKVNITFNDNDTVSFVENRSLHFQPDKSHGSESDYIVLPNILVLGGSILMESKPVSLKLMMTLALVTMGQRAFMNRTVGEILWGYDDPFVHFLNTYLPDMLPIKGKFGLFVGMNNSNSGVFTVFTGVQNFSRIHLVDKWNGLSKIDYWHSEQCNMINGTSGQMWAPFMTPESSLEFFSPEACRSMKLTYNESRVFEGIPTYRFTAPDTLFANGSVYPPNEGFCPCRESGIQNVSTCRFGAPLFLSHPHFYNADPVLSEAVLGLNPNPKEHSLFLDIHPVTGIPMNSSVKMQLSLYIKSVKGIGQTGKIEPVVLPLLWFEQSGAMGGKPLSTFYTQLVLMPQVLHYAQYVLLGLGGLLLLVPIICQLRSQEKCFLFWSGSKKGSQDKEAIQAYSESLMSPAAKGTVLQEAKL

Molecules are shown by their SMILES. Calls of active or inactive are those of the source. No rule for the calls is given here.

As to `Cc1ccc2oc(-c3cccc(NC(=O)c4cc(-n5cnnc5)ccc4Cl)c3)nc2c1`, the cholesterol uptake is 84.4%.
As to `CCOC(=O)N1CCC(NC(=O)c2ccc3c(c2)N(Cc2ccc(F)cc2)CCS3)CC1`, the cholesterol uptake was 78.2%.
The same measure for `O=C(Nc1ccc(Cl)cc1C(=O)c1ccc(Cl)cc1)c1cc(Br)ccc1NS(=O)(=O)c1ccc(Cl)cc1`: 121% (inactive); for `COc1ccc(-c2nnn(CC(=O)N(C3CCCCC3)C(C)C(=O)NC3CCCC3)n2)cc1OC` (stereo not given): 89.4%.
As to `CCC(=O)N1CCc2cc(-c3csc(NC(=O)c4ccco4)n3)ccc21`, the cholesterol uptake is 88.3%.
